From PMC3496166 (Scientific Reports, 2012)
Read-outs that look alike come from different tables or passages of the source.

Tests used:
[1] = target: IF2 (Escherichia coli, UniProt P0A705); assay: isothermal titration calorimetry; assay type: binding
Outline: (§1)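 Assay used 6His-tagged E. coli protein, purified with an added Ni-NTA step. ITC ran at 5 or 25°C in pH 7.5 phosphate buffer (5 mM K2HPO4, 95 mM KCl, 5 mM MgCl2, 1 mM DTT, 10% glycerol). G nucleotide or 27-nt SRL RNA (50–500 μM in syringe) was titrated into protein (5–40 μM in cell), some runs with 500 μM nucleotide or 200 μM SRL added. Dilution heat subtracted; one-site nonlinear fit.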

[2] = target: EF-G (Escherichia coli, UniProt P0A6M8); assay: isothermal titration calorimetry; assay type: binding
Sequence of EF-G (Escherichia coli, UniProt P0A6M8) (P0A6M8 2-704): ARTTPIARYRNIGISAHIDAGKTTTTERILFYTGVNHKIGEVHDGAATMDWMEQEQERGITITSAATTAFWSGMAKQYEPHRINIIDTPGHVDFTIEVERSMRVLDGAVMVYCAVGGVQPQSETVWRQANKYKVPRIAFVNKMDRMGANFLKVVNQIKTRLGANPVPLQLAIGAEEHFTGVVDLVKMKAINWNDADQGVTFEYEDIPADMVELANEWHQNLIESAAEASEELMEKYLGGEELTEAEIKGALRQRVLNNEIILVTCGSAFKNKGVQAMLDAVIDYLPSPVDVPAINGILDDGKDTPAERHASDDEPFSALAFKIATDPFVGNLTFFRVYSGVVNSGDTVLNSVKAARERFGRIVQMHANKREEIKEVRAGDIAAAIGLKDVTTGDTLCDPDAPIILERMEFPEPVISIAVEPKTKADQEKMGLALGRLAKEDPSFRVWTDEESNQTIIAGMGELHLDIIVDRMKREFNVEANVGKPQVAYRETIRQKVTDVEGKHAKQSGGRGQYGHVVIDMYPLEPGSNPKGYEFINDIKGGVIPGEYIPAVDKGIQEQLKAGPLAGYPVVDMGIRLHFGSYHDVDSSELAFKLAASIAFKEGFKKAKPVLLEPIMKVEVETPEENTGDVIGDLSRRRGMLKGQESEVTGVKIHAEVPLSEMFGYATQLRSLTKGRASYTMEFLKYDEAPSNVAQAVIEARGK
Outline: as §1

[3] = target: T1, IF2 (E. coli, UniProt P0A705 1-890); assay: ITC
T1 sequence (P0A705 whole entry): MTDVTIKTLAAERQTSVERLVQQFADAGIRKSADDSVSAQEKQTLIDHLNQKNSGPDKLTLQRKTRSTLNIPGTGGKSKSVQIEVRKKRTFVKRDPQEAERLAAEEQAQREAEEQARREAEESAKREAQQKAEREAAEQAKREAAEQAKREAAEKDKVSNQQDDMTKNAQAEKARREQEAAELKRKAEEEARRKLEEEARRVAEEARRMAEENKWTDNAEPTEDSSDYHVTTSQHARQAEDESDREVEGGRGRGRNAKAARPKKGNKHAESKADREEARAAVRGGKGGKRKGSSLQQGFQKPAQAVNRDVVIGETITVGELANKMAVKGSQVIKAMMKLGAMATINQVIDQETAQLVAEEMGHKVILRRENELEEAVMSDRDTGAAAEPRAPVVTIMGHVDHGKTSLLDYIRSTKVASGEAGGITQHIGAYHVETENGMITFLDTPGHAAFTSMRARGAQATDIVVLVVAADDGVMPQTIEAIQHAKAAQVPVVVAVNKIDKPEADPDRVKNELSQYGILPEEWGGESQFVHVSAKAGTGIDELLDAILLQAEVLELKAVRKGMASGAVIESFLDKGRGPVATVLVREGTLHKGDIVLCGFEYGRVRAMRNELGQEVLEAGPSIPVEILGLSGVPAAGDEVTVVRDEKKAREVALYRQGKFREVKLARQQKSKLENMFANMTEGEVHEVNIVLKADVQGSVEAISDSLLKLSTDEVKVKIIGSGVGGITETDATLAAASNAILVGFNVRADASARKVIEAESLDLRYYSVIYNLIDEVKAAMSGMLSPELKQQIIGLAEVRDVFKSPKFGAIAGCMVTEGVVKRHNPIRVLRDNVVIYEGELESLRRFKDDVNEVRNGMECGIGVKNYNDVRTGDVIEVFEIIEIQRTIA

[4] = target: T1, IF2; assay: ITC; remark: listed apart in the source
[5] = target: T2, EF-G (E. coli, UniProt P0A6M8 1-704); assay: ITC
T2 sequence (P0A6M8 whole entry): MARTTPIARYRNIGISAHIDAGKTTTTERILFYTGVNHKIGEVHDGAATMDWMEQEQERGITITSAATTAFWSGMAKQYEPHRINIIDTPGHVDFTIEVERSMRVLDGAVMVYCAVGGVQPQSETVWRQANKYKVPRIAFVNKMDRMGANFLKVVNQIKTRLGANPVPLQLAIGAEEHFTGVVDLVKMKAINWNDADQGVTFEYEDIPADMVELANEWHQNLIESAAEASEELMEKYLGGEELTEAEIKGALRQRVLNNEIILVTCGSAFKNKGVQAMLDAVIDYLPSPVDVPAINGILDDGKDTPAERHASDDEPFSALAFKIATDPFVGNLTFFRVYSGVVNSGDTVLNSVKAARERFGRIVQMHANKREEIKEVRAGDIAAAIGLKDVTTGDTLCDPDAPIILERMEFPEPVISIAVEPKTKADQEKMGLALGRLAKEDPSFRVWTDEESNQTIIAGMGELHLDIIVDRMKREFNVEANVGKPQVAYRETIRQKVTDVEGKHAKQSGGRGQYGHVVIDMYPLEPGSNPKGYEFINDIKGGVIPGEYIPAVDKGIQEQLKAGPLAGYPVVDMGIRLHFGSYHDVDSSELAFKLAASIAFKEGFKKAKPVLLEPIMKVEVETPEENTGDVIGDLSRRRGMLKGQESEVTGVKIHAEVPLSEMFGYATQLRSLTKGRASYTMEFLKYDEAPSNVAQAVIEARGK

[6] = target: T2, EF-G; assay: ITC; remark: listed apart in the source
[7] = target: T2, EF-G; assay: ITC; remark: listed apart in the source

Sequence of IF2 (Escherichia coli, UniProt P0A705) (P0A705 whole entry): as the sequence (P0A705 whole entry) above

| Molecule | Kd [1] | Kd [2] | Kd [3] | Kd [4] | Kd [5] | Kd [6] | Kd [7] |
| --- | --- | --- | --- | --- | --- | --- | --- |
| Nc1nc2c(ncn2[C@@H]2O[C@H](COP(=O)(O)OP(=O)(O)O)[C@@H](O)[C@H]2O)c(=O)[nH]1 [GDP] | 1600 nM | 1800 nM | – | – | – | – | – |
| Nc1nc2c(ncn2[C@@H]2O[C@H](COP(=O)(O)OP(=O)(O)OP(=O)(O)O)[C@@H](O)[C@H]2O)c(=O)[nH]1 [GTP] | 6700 nM | 2700 nM | – | – | – | – | – |
| GGGCUCCUAGUACGAGAGGACCGGAGU (structured_RNA) [SRL RNA wt (27 nt)] | – | – | 1000 nM | 670 nM | 4200 nM | 3700 nM | 5900 nM |
